Like-named read-outs stand apart in the source and are kept apart here.
How the values were obtained:
Ddp1 = conditions: 30 minutes at 37 °C; ref 22c; cited from earlier work
Ddp1 phosphohydrolase = Ddp1 phosphohydrolase (Saccharomyces cerevisiae, UniProt Q99321); experiment: Inhibition of His-Ddp1 mediated Ap5A hydrolysis; type: biochemical, yeast; conditions: for inhibition profile of Ddp1 mediated Ap5A hydrolysis (in words): compared with 5PP-IP5, Figures 5b and S4
[1] = Stability in aqueous solution at room temperature; type: physicochemical; conditions: for decomposition in aqueous solution: neutral pH, 40 days at room temperature
protein kinase Akt = protein kinase Akt (Homo sapiens, UniProt P31749); experiment: Inhibition of Akt phosphorylation at threonine 308 by PDK1; type: biochemical
Sequence of protein kinase Akt (P31749 whole entry): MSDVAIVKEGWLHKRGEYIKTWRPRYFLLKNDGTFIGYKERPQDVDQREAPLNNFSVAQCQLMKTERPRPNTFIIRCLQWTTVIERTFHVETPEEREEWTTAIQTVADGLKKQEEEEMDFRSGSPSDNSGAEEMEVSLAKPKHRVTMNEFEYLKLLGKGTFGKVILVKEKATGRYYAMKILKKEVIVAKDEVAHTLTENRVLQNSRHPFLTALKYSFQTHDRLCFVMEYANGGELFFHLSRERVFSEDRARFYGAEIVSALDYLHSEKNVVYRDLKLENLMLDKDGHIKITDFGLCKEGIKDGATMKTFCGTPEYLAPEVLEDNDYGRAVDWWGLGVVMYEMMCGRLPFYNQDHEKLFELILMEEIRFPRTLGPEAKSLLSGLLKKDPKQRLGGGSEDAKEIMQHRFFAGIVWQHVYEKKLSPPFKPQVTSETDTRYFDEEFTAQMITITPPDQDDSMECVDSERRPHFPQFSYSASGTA
Outline: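 Akt Thr308 phosphorylation was detected by Western blot with a phosphospecific antibody, with a total-Akt blot as loading control. IC50 was determined in three independent experiments.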

[2] = 1H and 31P NMR titration in D2O; type: physicochemical; conditions: D2O with 140mM K+, 10mM Na+, 1mM Mg2+, room temperature

Sequence of Ddp1 phosphohydrolase (Q99321 whole entry): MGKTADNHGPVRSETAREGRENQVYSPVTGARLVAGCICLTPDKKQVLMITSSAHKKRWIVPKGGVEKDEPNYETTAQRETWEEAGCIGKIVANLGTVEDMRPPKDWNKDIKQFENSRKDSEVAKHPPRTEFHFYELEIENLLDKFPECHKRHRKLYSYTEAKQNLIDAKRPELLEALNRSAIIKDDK

O=P(O)(O)OC1[C@@H](OP(=O)(O)O)[C@@H](OP(=O)(O)O)C(OP(=O)(O)OP(=O)(O)O)[C@H](OP(=O)(O)O)[C@H]1OP(=O)(O)O (stereo partly shown) [1PP-IP5]
hydrolysis by Ddp1 (Ddp1): completely hydrolysed to IP6

O=P(O)(O)CP(=O)(O)O[C@@H]1[C@@H](OP(=O)(O)O)[C@H](OP(=O)(O)O)[C@H](O)[C@H](OP(=O)(O)O)[C@H]1OP(=O)(O)O [5PCP-IP4]
inhibition profile of Ddp1 mediated Ap5A hydrolysis (in words) (Ddp1 phosphohydrolase): very similar inhibition profiles
decomposition in aqueous solution [1]: no signs of decomposition

O=P(O)(O)OC1C(OP(=O)(O)O)C(OP(=O)(O)O)C(OP(=O)(O)O)C(OP(=O)(O)O)C1OP(=O)(O)O (stereo not shown) [IP6, inositol hexakisphosphate, reference compound]
IC50 in Ddp1 Ap5A hydrolysis relative to 5PP-IP5 (Ddp1 phosphohydrolase; data not shown): more than ten times higher

O=P(O)(O)CP(=O)(O)O[C@H]1[C@H](OP(=O)(O)O)[C@@H](OP(=O)(O)O)[C@@H](OP(=O)(O)O)[C@@H](OP(=O)(O)O)[C@@H]1OP(=O)(O)O [5PCP-IP5]
IC50 (protein kinase Akt; read-out: IC50, inhibition of Akt phosphorylation at threonine 308, purified inactive Akt and activated PDK1, three independent experiments): 129 nM
inhibition profile of Ddp1 mediated Ap5A hydrolysis (in words) (Ddp1 phosphohydrolase): very similar inhibition profiles
decomposition in aqueous solution [1]: no signs of decomposition
decomposition at low or high pD ([1]; pD 2.0 or 13.0, 40 days at room temperature): no detectable decomposition
pD of ring inversion (conformational change) [2]: ~8.8

O=P(O)(O)O[C@H]1[C@@H](OP(=O)(O)O)[C@H](OP(=O)(O)O)[C@@H](OP(=O)(O)OP(=O)(O)O)[C@H](OP(=O)(O)O)[C@H]1OP(=O)(O)O [5PP-IP5, reference compound]
IC50 (protein kinase Akt): 217 nM
IC50 (Ddp1 phosphohydrolase): 2500 nM
pD of ring inversion (conformational change) [2]: ~8.8
hydrolysis by Ddp1 (Ddp1): no signs of hydrolysis
